Source: ChEMBL document CHEMBL3232989, “First identification of boronic species as novel potential inhibitors of the Staphylococcus aureus NorA efflux pump” (J Med Chem, 2014)

Legend:
[1] = target: T1, Quinolone resistance protein NorA (Staphylococcus aureus) (UniProt P0A0J7); experiment: Inhibition of NorA in fluoroquinolone-resistant Staphylococcus aureus 1199B assessed as potentiation of 4 ug/ml of ciprofloxacin MIC at 100 ug/ml after 24 hrs by microdilution method
T1 sequence (whole entry): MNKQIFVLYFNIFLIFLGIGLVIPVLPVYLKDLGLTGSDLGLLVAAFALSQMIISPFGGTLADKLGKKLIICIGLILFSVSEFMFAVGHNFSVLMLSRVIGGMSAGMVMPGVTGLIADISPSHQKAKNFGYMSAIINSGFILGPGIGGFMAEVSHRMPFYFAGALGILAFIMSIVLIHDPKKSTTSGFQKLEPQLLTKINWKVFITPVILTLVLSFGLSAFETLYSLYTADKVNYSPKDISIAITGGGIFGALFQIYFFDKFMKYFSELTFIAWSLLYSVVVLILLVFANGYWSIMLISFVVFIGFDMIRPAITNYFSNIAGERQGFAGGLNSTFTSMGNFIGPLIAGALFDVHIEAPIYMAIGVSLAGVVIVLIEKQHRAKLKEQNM
How it was run: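 Combination with ciprofloxacin 4 μg/mL (MIC/4) against SA-1199B in MH broth microdilution, 10^6 CFU/mL, 24 h at 37 °C, read at 620 nm and visually. Compounds are first screened at 100 μg/mL; actives are 2-fold serially diluted. MMC4 is the lowest inhibitor concentration giving antibacterial activity with subinhibitory ciprofloxacin. Duplicates.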

[2] = tested on: Staphylococcus aureus; experiment: Toxicity in Staphylococcus aureus ATCC 25923 after 24 hrs by microdilution method; format: organism-based
How it was run: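 Mueller–Hinton broth microdilution; inoculum from frozen culture grown 18 h at 37 °C, 10^6 CFU/mL per well. Compounds (10 mg/mL DMSO stock) in 2-fold serial dilutions, highest 128 mg/L, first screened at 100 μg/mL. MIC = complete growth inhibition after 24 h at 37 °C, read at 620 nm and visually; duplicate; ampicillin control.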

[3] = tested on: Staphylococcus aureus; experiment: Toxicity in fluoroquinolone-resistant Staphylococcus aureus 1199B expressing NorA after 24 hrs by microdilution method; format: organism-based; conditions: in vitro
How it was run: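 Broth microdilution in Mueller–Hinton broth, 10^6 CFU/mL per well from an 18 h 37 °C culture. Compounds come from 10 mg/mL DMSO stocks as 2-fold serial dilutions, top 128 mg/L. Plates run 24 h at 37 °C and are read at 620 nm and visually. MIC is the lowest concentration with complete growth inhibition. Duplicates; 2-fold variance accepted.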

[4] = tested on: Staphylococcus aureus; experiment: Toxicity in Staphylococcus aureus ATCC 25923 at 100 ug/ml after 24 hrs by microdilution method; format: organism-based
How it was run: (§1)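 Single-point screen at 100 μg/mL of compound alone in MH broth microdilution, 10^6 CFU/mL, 24 h at 37 °C. Growth is read at 620 nm and visually, giving percent growth inhibition. Compounds inhibiting more than 90% then go to MIC determination. Duplicates.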

[5] = tested on: Staphylococcus aureus; experiment: Toxicity in fluoroquinolone-resistant Staphylococcus aureus 1199B expressing NorA at 100 ug/ml after 24 hrs by microdilution method; format: organism-based; how it was run: as §1

Compound	Activity [1]	MIC [2]	MIC [3]	growth inhibition (GI) [4]	growth inhibition (GI) [5]
O=Cc1ccccc1Cl	> 128 µg/mL	>= 64 ug ml-1	> 128 µg/mL	–	–
Cc1cc(C(=O)O)cnc1Cl	> 128 µg/mL	>= 64 ug ml-1	> 128 µg/mL	–	–
Oc1ccc2ccccc2c1 [BETANAPHTHOL]	64 µg/mL	>= 64 ug ml-1	> 128 µg/mL	–	–
COc1ccc(B(O)O)cc1	64 µg/mL	–	> 128 µg/mL	–	–
O=Cc1cccnc1 [NICOTINALDEHYDE]	> 128 µg/mL	>= 64 ug ml-1	> 128 µg/mL	–	–
Oc1ccccc1Cl [2-CHLOROPHENOL]	128 µg/mL	>= 64 ug ml-1	> 128 µg/mL	–	–
O=Cc1ccccc1Br	> 128 µg/mL	>= 64 ug ml-1	> 128 µg/mL	–	–
O=C(O)c1ccc(Cl)nc1 [6-CHLORONICOTINIC ACID]	> 128 µg/mL	>= 64 ug ml-1	> 128 µg/mL	–	–
Oc1ccc(Br)nc1	> 128 µg/mL	>= 64 ug ml-1	> 128 µg/mL	–	–
O=C(O)c1ccc(Br)nc1	> 128 µg/mL	>= 64 ug ml-1	> 128 µg/mL	–	–
O=Cc1ccc(OCc2ccccc2)nc1	32 µg/mL	>= 64 ug ml-1	> 128 µg/mL	–	–
Oc1ccccc1 [PHENOL]	> 128 µg/mL	>= 64 ug ml-1	> 128 µg/mL	–	–
O=Cc1cnc2ccccc2c1	> 128 µg/mL	>= 64 ug ml-1	> 128 µg/mL	–	–
O=C(O)c1ccccc1Br	> 128 µg/mL	>= 64 ug ml-1	> 128 µg/mL	–	–
O=Cc1ccccc1 [BENZALDEHYDE]	> 128 µg/mL	>= 64 ug ml-1	> 128 µg/mL	–	–
Cc1cccc(O)c1Cl	64 µg/mL	>= 64 ug ml-1	> 128 µg/mL	–	–
O=C(O)c1ccc2ccccc2c1 [BETA-NAPHTOIC ACID]	> 128 µg/mL	>= 64 ug ml-1	> 128 µg/mL	–	–
O=C(O)c1ccccc1 [BENZOIC ACID]	> 128 µg/mL	>= 64 ug ml-1	> 128 µg/mL	–	–
Cc1cccc(C(=O)O)c1Cl	> 128 µg/mL	>= 64 ug ml-1	> 128 µg/mL	–	–
Cc1cc(O)cnc1Cl	> 128 µg/mL	>= 64 ug ml-1	> 128 µg/mL	–	–
Oc1cnc2ccccc2c1	> 128 µg/mL	>= 64 ug ml-1	> 128 µg/mL	–	–
O=C(O)c1cccnc1 [NIACIN]	> 128 µg/mL	>= 64 ug ml-1	> 128 µg/mL	–	–
O[B-](O)(O)c1cccnc1.[Na+]	128 µg/mL	>= 64 ug ml-1	–	< 90%	< 90%
COc1ncccc1B(OC(C)(C)C(C)(C)O)OC(C)(C)C(C)(C)O	> 128 µg/mL	>= 64 ug ml-1	–	< 90%	< 90%
OB(O)c1cncc(Oc2cccnc2)c1	16 µg/mL	>= 64 ug ml-1	> 128 µg/mL	–	–
O=C(O)c1cnc2ccccc2c1	32 µg/mL	>= 64 ug ml-1	> 128 µg/mL	–	–
Cc1cc(B(O)O)cnc1Br	32 µg/mL	>= 64 ug ml-1	–	< 90%	< 90%
